Data on two compounds can be found in ChEMBL document CHEMBL4715860 (J Med Chem, 2020).

A short description of data set [1]: Inhibition of mTOR2 in human A2058 cells assessed as reduction in PKB/Akt phosphorylation at Ser473 incubated for 1 hr by Western blot analysis. The data set is classed as cell-based. Conditions: A2058, 1 h; call rule not given here. The gist of the method: (§1)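 A2058 cells grown 24 h at 37 °C, then exposed to inhibitor or DMSO for 1 h. Cells were PFA-fixed and stained for pPKB Ser473 or pS6 Ser235/236 by in-cell western with IR-dye secondary antibodies. Signal normalized to tubulin and to DMSO. IC50 from a 7-point (triplicate) or 11-point (duplicate) 1:2 series.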

A short description of data set [2]: Inhibition of mTORC1 in human A2058 cells assessed as reduction in RPS6 phosphorylation at S235/236 residue incubated for 1 hrs by Western blot analysis. The class given is cell-based. Conditions: A2058, 1 h. In a few lines:
as §1

In data set [3] the target is PI3-kinase p110-alpha/p85-alpha (Homo sapiens, UniProt P42336). As to the kind of experiment: Inhibition of alexa fluor 647-labeled kinase tracer 314 binding to recombinant human N-terminal His-tagged p110alpha/p85alpha expressed in baculovirus expression system measured after 60 mins by LanthaScreen TR-FRET assay relative to control.
The target in data set [4] is Phosphatidylinositol 4,5-bisphosphate 3-kinase catalytic subunit alpha isoform (Homo sapiens, UniProt P42336). As to the kind of experiment: Binding affinity to wild-type human partial length PIK3CA (R108 to N1068 residues) expressed in HEK293 cells measured after 1 hr by Kinomescan method. The data set is classed as cell-based. In a few lines:
(§2)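 Compound given as an 11-point threefold series from 30 μM, in technical duplicate. Kd from a Hill fit with slope fixed at −1.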

The target in data set [5] is Phosphatidylinositol 4,5-bisphosphate 3-kinase catalytic subunit beta isoform (Homo sapiens, UniProt P42338). As to the kind of experiment: Binding affinity to wild-type human partial length PIK3CB (P118 to S1070 residues) expressed in HEK293 cells measured after 1 hr by Kinomescan method. The data set is classed as cell-based. The gist of the method: as §2
The target in data set [6] is T1, Phosphatidylinositol 4,5-bisphosphate 3-kinase catalytic subunit delta isoform (Homo sapiens, UniProt O00329).
T1 sequence (O00329 whole entry): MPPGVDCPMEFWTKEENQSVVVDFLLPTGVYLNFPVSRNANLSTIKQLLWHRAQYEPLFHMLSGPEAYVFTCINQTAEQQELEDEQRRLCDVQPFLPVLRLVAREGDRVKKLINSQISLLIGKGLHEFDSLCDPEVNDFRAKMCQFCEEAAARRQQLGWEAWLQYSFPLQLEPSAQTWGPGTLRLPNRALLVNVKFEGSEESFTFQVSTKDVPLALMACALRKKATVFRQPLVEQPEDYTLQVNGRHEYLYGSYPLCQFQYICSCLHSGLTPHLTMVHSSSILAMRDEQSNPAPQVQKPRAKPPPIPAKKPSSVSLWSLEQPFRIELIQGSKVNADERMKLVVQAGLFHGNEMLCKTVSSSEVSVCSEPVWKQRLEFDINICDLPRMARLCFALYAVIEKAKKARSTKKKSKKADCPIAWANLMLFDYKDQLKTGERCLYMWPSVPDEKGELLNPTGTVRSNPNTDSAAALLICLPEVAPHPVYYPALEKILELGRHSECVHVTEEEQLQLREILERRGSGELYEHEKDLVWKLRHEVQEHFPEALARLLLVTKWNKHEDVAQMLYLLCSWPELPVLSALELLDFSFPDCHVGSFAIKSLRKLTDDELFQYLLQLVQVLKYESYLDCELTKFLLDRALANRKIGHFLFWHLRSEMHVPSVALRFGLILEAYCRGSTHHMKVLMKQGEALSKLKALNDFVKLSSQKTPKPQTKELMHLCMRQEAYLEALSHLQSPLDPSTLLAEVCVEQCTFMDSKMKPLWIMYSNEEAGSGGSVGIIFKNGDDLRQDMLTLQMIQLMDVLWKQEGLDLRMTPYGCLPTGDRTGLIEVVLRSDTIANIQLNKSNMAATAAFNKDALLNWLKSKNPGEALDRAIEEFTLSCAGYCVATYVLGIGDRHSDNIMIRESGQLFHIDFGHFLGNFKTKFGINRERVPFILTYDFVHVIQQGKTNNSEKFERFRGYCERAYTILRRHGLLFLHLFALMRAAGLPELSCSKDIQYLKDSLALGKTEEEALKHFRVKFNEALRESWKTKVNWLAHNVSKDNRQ
As to the kind of experiment: Binding affinity to wild-type human partial length PIK3CD (R108 to Q1044 residues) expressed in HEK293 cells measured after 1 hr by Kinomescan method. The class given is cell-based. The gist of the method: as §2

Data set [7] deals with Phosphatidylinositol 4,5-bisphosphate 3-kinase catalytic subunit gamma isoform (Homo sapiens, UniProt P48736). As to the kind of experiment: Binding affinity to wild-type human partial length PIK3CG (S144 to A1102 residues) expressed in HEK293 cells measured after 1 hr by Kinomescan method. The class given is cell-based. The gist of the method:
as §2

Data set [8] concerns the target Phosphatidylinositol 4-kinase beta (Homo sapiens, UniProt Q9UBF8). As to the kind of experiment: Binding affinity to wild-type human full length PIK4CB (M1 to M828 residues) expressed in HEK293 cells measured after 1 hr by Kinomescan method. The data set is classed as cell-based. The gist of the method:
as §2

In data set [9] the target is Phosphatidylinositol 3-kinase catalytic subunit type 3 (Homo sapiens, UniProt Q8NEB9). As to the kind of experiment: Binding affinity to wild-type human partial length VPS34 (S282 to H879 residues) expressed in HEK293 cells measured after 1 hr by Kinomescan method. The class given is cell-based. The gist of the method:
as §2

Data set [10] in a line: Substrate activity at human P-glycoprotein stably expressed in MDCK cells at 1 uM measured after 5 to 20 mins by UPLC-MS/MS analysis. The data set is classed as ADME, cell-based. Conditions: time 5-20 min. The gist of the method:
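CRISPR canine-MDR1-knockout MDCKII cells stably expressing human MDR1, with the knockout parent line as control. Cells grown 5 days on TransWell filters and preincubated in HBSS 30 min at 37 °C. Compound at 1 μM added apical or basolateral. Receiver sampled at 5, 10 and 20 min; UPLC-MS/MS.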

For another data set, the target named is T2, CYP1A2 (Homo sapiens, UniProt P05177).
T2 sequence (P05177 whole entry): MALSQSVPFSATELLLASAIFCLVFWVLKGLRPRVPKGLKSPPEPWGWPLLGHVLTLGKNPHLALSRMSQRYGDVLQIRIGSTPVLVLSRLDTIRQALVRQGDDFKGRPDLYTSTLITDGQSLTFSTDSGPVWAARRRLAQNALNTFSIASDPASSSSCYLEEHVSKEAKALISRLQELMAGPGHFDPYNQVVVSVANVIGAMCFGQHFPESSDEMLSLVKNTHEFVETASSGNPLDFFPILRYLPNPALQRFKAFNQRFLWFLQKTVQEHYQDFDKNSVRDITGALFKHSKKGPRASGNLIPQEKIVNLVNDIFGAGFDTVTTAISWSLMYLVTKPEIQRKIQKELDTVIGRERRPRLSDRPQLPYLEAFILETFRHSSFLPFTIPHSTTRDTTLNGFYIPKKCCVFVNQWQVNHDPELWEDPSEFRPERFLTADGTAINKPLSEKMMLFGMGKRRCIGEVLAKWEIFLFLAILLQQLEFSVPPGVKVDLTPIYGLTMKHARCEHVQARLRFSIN
As to the kind of experiment: Drug metabolism assessed as human recombinant CYP1A2 expressed in baculovirus infected insect cells-mediated metabolism by measuring parent compound remaining at 1 uM incubated for 60 mins in presence of NADPH regenerating system by UHPLC based LC-MS analysis. The data set is classed as ADME. Conditions: read-out: Stabilty.

Chain of Phosphatidylinositol 3-kinase catalytic subunit type 3 (Q8NEB9 whole entry, the tested form may be a part): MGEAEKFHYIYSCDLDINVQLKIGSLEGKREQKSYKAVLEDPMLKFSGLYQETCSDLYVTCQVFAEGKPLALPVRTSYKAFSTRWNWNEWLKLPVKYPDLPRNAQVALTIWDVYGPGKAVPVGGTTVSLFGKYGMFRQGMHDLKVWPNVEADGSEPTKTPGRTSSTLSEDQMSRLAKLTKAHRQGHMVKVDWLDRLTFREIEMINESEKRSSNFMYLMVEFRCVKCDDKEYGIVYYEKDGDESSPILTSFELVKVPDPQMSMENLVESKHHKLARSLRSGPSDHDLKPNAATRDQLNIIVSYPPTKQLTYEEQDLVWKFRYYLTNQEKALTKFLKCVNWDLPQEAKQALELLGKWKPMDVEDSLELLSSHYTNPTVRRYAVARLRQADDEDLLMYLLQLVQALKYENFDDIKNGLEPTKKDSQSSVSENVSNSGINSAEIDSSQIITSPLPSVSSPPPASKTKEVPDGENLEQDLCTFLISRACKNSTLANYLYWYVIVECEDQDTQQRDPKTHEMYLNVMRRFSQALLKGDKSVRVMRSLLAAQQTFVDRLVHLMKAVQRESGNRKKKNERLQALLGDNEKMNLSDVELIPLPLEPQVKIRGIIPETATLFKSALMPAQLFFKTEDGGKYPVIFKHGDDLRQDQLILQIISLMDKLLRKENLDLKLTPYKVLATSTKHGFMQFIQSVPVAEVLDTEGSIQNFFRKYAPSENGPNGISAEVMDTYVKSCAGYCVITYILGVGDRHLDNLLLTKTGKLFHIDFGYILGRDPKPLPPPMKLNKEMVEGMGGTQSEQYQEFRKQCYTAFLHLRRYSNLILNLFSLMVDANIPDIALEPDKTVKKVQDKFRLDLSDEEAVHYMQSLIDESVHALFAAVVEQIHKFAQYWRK
Chain of Phosphatidylinositol 4,5-bisphosphate 3-kinase catalytic subunit gamma isoform (P48736 whole entry, the tested form may be a part, canonical isoform): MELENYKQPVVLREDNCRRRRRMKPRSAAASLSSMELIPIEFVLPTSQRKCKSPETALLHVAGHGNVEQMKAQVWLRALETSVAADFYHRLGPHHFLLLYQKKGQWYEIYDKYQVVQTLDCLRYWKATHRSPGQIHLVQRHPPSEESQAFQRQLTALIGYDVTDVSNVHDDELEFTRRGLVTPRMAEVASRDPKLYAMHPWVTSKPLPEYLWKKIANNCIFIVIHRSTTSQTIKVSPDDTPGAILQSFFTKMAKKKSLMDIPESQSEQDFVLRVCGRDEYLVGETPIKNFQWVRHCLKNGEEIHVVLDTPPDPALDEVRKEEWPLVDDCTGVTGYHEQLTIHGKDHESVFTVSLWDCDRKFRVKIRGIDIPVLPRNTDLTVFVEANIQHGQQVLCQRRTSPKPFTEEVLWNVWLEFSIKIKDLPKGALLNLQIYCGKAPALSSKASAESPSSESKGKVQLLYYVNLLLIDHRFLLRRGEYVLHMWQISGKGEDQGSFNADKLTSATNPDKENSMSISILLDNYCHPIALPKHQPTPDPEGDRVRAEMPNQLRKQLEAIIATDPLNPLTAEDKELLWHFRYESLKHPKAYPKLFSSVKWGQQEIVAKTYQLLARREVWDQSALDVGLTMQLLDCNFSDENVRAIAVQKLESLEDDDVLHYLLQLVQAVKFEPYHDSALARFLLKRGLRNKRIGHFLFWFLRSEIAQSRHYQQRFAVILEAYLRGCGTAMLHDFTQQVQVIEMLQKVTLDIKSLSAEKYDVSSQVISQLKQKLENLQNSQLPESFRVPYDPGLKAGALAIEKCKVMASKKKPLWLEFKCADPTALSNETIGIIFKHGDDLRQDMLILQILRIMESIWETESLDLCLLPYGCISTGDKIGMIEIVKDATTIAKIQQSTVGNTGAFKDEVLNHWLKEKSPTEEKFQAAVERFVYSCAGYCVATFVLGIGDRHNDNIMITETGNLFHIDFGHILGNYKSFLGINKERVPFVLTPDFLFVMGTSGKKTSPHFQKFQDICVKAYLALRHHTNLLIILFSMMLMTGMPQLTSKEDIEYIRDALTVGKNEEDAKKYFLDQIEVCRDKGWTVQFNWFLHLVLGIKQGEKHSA
Chain of Phosphatidylinositol 4,5-bisphosphate 3-kinase catalytic subunit beta isoform (P42338 whole entry, the tested form may be a part, canonical isoform): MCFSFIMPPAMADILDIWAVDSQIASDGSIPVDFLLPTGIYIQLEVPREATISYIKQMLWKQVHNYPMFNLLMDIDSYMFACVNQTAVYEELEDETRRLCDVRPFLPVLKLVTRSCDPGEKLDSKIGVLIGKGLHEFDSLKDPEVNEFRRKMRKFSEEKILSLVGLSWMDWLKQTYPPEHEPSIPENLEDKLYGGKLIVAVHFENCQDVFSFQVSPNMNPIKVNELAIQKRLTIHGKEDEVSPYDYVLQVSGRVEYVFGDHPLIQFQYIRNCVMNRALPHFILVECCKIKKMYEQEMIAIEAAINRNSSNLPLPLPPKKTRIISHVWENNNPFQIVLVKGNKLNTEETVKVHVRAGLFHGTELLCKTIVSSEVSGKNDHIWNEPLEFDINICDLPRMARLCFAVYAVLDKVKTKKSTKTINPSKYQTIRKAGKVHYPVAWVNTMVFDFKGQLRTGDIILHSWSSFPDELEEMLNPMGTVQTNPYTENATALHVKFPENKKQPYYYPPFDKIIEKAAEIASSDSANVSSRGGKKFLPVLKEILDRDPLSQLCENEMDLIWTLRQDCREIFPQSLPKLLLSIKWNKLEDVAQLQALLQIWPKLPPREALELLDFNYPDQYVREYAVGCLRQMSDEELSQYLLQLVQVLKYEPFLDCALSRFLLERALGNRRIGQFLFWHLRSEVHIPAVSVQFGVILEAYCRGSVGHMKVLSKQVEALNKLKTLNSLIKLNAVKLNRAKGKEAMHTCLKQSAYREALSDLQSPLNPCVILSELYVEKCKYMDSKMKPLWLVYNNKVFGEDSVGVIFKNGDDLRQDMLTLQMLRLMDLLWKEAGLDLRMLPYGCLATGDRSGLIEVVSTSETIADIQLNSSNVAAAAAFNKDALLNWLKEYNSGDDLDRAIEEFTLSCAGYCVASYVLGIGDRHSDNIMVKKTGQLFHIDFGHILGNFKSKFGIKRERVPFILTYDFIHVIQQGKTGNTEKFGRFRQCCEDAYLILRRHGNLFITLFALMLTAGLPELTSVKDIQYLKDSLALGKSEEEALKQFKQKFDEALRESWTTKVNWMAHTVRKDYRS
Chain of Phosphatidylinositol 4-kinase beta (Q9UBF8 whole entry, the tested form may be a part): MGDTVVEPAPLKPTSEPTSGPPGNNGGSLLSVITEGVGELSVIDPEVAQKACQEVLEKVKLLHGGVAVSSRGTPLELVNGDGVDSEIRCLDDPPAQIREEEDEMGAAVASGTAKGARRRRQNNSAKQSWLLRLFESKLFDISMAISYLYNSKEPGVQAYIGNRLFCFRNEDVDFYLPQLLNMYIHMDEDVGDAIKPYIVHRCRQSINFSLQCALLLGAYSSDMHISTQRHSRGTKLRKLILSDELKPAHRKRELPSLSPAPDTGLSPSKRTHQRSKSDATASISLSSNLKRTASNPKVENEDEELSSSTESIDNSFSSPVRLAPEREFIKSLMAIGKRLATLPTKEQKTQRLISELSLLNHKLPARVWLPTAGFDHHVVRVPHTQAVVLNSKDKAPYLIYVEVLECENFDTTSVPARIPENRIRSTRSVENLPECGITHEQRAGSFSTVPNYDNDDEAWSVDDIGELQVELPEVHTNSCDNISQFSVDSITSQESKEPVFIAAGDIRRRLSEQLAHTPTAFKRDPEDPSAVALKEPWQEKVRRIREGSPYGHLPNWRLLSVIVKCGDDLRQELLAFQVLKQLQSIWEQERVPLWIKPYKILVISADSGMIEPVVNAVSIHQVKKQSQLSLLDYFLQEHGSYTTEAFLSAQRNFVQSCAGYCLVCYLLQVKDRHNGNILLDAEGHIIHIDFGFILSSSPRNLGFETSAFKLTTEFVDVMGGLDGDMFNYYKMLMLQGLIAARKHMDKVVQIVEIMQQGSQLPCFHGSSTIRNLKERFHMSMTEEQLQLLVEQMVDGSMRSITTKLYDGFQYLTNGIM
Chain of Phosphatidylinositol 4,5-bisphosphate 3-kinase catalytic subunit alpha isoform (P42336 whole entry, the tested form may be a part, canonical isoform): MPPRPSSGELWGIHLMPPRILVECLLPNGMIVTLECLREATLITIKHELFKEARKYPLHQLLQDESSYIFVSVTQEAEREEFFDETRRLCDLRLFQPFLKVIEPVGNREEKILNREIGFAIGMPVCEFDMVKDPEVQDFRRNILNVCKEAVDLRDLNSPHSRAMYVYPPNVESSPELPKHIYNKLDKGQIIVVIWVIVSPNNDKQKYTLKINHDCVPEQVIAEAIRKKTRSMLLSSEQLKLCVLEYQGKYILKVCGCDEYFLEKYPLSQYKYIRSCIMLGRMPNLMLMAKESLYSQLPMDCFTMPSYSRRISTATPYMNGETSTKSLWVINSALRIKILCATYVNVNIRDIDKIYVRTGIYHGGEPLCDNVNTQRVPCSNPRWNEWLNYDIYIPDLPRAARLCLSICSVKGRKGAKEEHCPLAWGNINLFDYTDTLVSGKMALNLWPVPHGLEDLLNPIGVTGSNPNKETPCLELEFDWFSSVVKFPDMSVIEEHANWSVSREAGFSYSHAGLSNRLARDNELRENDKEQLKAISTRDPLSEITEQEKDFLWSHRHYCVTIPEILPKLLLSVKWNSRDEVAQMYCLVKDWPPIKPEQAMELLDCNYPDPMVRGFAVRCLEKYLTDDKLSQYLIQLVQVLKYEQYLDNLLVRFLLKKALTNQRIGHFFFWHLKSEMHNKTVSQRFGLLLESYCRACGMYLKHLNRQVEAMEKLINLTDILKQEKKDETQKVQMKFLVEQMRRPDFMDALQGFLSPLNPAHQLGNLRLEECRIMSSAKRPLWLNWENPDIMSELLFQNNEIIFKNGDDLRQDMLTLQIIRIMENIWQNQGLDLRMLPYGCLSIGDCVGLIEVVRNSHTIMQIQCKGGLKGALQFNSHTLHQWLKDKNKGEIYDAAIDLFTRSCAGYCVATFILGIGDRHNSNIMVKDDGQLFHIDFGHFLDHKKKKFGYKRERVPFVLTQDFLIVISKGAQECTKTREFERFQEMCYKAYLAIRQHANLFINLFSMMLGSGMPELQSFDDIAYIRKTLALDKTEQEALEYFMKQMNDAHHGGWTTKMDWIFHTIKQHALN

Take `C[C@@H]1COCCN1c1nc(-c2cnc(N)cc2C(F)F)nc(N2[C@H](C)COC[C@@H]2C)n1`: the half-inhibitory concentration (IC50) was determined as 96 nM in [1] and 71 nM in [2]. The Ki in data set [3] is 287 nM. The dissociation constant (Kd) in [4] is 110 nM; in data set [5], 1450 nM; in data set [6] it was 3500 nM; in data set [7], 1350 nM; in data set [8], more than 30000 nM; in data set [9], 65 nM. Besides, in data set [10], the Activity result is “Not Active”. The remaining at 1 h, 1 µM at CYP1A2 was 98.5%.

Regarding `C[C@@H]1COCCN1c1nc(-c2cnc(N)cc2C(F)F)nc(N2CCOCC2(C)C)n1`, the concentration for half-maximal inhibition (IC50) in data set [1] is 191 nM; in data set [2], 61 nM. The Ki in data set [3] was 469 nM. The Kd in data set [4] is 81 nM; in [5] it was 1350 nM; in data set [6], 2450 nM; in [7], 595 nM; in data set [8], more than 30000 nM; in [9] it was 28 nM. Further, the Activity result in [10] is listed as “Not Active”. For the same compound, the remaining at 1 h, 1 µM on CYP1A2 amounted to 101%.
